Measurements from ChEMBL document CHEMBL1124852, “Synthesis of 3-arylecgonine analogues as inhibitors of cocaine binding and dopamine uptake” (J Med Chem, 1990).

Experiments:
[1] = target: Sodium-dependent dopamine transporter (Bos taurus, UniProt P27922); test: Competitive inhibition against [3H]cocaine binding to cocaine receptor in bovine striatal tissue; assay type: tissue-based, Striatum
Summary of the method: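 Bovine striatum (caudate, putamen, globus pallidus, nucleus accumbens) homogenised in ice-cold 10 mM Na2HPO4 with 0.32 M sucrose, pH 7.4. Pelleted twice at 17000g for 20 min and resuspended to about 3.0 mg/mL protein (Lowry). [3H]cocaine (29.7 Ci/mmol) binding measured by filtration. Triplicates; mean of three experiments; IC50 by log-logit transformation.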

Bos taurus = organism: Bos taurus; test: Competitive inhibition against [3H]dopamine uptake in bovine striatal tissue; assay type: functional, Striatum
Summary of the method: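 Striatal P2 synaptosomes prepared in ice-cold 0.3 M sucrose with […], pH 7.4 (3000g for 10 min, then supernatant at 17000g for 20 min). [3H]dopamine (30 Ci/mmol) uptake read by filtration at 37 °C; nonspecific uptake measured at 4 °C. Run in triplicate; mean of three experiments; IC50 from log-logit transformation.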

Chain of Sodium-dependent dopamine transporter (P27922 whole entry): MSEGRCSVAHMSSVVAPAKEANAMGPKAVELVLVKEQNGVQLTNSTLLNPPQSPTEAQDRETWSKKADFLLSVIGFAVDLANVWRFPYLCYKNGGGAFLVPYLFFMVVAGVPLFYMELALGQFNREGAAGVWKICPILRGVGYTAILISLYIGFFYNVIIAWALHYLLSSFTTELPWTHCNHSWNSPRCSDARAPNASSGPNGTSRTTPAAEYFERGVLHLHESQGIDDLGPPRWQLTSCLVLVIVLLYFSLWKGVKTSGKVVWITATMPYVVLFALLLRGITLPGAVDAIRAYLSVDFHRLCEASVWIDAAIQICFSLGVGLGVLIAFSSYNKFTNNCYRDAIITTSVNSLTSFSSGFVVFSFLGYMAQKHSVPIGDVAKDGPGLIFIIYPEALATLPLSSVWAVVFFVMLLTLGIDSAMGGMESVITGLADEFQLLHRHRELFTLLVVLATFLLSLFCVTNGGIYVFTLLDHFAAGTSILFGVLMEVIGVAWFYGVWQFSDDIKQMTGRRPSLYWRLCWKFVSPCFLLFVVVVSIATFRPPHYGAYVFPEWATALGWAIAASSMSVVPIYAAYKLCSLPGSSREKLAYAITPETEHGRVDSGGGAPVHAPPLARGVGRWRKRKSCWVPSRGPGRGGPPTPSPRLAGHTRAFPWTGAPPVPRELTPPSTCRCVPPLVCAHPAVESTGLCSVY

| SMILES | IC50 [1] | IC50 (Bos taurus; Bos taurus, Striatum) | IC50 (Bos taurus) |
| --- | --- | --- | --- |
| COC(=O)C1C(c2ccc(N)cc2)CC2CCC1N2C (stereo not drawn) | 192 nM | 557 nM | – |
| COC(=O)C1C(c2ccc([N+](=O)[O-])cc2[N+](=O)[O-])CC2CCC1N2C (racemic) | 11000 nM | 30000 nM | – |
| COC(=O)[C@@H]1C2CC[C@H](C[C@@H]1c1ccccc1)N2C (mixture of isomers; form 1) | 22 nM | – | 133 nM |
| COC(=O)[C@@H]1C2CC[C@H](C[C@@H]1c1ccccc1)N2C (mixture of isomers; form 2) | 1200 nM | – | 2100 nM |
